Assay results as given in ChEMBL document CHEMBL4359895, “Discovery and biological evaluation of darolutamide derivatives as inhibitors and down-regulators of wild-type AR and the mutants” (Eur J Med Chem, 2019).
Residue numbers refer to the chain shown, from its start. pIC50: −log10 of the molar value. Active and inactive are the calls of the source. The calls are words filed in the database; no cut-off is given here.

Legend:
[1] = target: T1, Androgen receptor (Homo sapiens) (UniProt P10275); assay: Inhibition of AR in human HEK293 cells assessed as decrease in receptor transactivation at 10 uM incubated for 24 hrs by dual luciferase reporter gene assay; type: cell-based
T1 sequence (whole entry): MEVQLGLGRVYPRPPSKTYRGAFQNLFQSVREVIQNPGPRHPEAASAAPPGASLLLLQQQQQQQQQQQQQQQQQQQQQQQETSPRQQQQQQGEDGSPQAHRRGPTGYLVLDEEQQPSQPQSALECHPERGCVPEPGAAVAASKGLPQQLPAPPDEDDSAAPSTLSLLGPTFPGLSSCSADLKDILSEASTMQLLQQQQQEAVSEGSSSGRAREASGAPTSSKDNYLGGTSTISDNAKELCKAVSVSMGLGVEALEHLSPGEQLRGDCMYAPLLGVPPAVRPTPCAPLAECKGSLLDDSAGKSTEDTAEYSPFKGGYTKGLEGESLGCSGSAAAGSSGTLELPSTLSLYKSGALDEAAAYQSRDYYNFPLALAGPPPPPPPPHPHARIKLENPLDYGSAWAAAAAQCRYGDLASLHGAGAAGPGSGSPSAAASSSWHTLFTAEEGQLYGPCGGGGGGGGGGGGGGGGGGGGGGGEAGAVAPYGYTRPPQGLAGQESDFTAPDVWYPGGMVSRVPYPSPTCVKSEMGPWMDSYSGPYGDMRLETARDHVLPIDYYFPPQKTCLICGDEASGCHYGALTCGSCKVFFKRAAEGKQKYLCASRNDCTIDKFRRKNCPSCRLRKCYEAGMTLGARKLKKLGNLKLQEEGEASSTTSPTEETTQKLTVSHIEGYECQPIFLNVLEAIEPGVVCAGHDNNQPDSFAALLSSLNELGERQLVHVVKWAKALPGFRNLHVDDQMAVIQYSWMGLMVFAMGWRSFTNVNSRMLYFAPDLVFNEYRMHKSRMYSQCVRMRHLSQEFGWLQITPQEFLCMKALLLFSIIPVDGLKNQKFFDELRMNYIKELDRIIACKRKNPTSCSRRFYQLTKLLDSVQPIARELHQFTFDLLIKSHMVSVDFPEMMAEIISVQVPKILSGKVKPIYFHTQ
Method in brief: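 HEK 293 cells transiently co-transfected with wt-AR expression vector and an androgen-responsive luciferase reporter construct. Cells given 2 nM testosterone plus 10 µM test compound (final concentrations). Read-out by luciferase, mean ± SD, n = 3.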

VCaP [2] = assay: Antitumor activity against castration-resistant human VCaP cells xenografted in BALB/c mouse assessed as tumor growth inhibition at 60 mg/kg, po administered for 40 days; type: functional; conditions: 960 h, read-out: TGI
Method in brief: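 Castration-resistant VCaP xenografts grown in male BALB/c nude mice. Animals dosed once daily for 40 days alongside a vehicle group. Tumor volume tracked over time, with tumor weights taken at end. Reported as tumor growth inhibition, mean ± SEM, N = 8-9 per group.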

[3] = test system: T2, Androgen receptor (Homo sapiens), P10275 [F877L]; assay: Inhibition of AR F876L mutant (unknown origin) transfected in human PC3 cells assessed as receptor transactivation at 0.1 to 30 uM incubated for 24 hrs by dual luciferase reporter gene assay; type: cell-based
T2 sequence (whole entry): T1 sequence (whole entry) with F877L

VCaP [4] = assay: Inhibition of AR splice variant 7 mutant expression in human VCaP cells at 10 to 30 uM incubated for 24 hrs by Western blot analysis analysis; type: functional, cell-based
Method in brief: (§1)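 LNCaP, VCaP and 22Rv1 cells grown in medium with 10% (v/v) FBS. Treated with compounds or DMSO for 24 h. AR-full and AR splice-variant protein then assessed by western blot.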

[5] = Toxicity in BALB/c mouse xenografted with castration-resistant human VCaP cells assessed as weight loss at 30 to 60 mg/kg, po administered for 40 days; type: organism-based; conditions: in vivo, 960 h
Method in brief: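 Castration-resistant VCaP xenografts in male BALB/c nude mice. Animals treated once daily for 40 days, with a vehicle group included.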

LNCaP [6] = assay: Induction of androgen receptor splice variant 7 mutant degradation in human LNCAP cells at 30 uM incubated upto 26 hrs in presence of bortezomib/MG132 by Western blot analysis; type: functional, cell-based
LNCaP [7] = assay: Inhibition of AR splice variant 7 mutant expression in human LNCAP cells at 5 to 30 uM incubated for 24 hrs by Western blot analysis analysis; type: functional, cell-based; method in brief: as §1
[8] = Half life in Sprague-Dawley rat 30 mg/kg, po measured up to 24 hrs by LC-MS/MS analysis; type: ADME, organism-based; conditions: in vivo
Method in brief: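 Rats dosed orally at 30 mg/kg, compound formulated in 10% DMA / 90% PEG200. Plasma levels followed over time to build concentration-time curves, from which T1/2, Tmax, Cmax and AUC were derived.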

L02 = assay: Cytotoxicity against human L02 assessed as reduction in cell viability incubated for 6 days by CCK-8 assay; type: cell-based; conditions: L02, 144 h
Method in brief: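 Cell proliferation assay run on LNCaP/AR, VCaP, 22Rv1, PC-3 and L-02 cells, with PC-3 and L-02 serving as AR-independent toxicity controls. IC50 fitted in GraphPad Prism 5 as the mean of at least two experiments, each in duplicate. Deviations under 35%.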

Row | SMILES | inhibition [1] | inhibition in vivo at 60 mg/kg (VCaP [2]) [%] | inhibition [3] | inhibition (VCaP [4]) | Activity [5] | Activity (LNCaP [6]) | inhibition (LNCaP [7]) | half-life [8] [h] | pIC50 (L02)
1 | C[C@@H](Cn1ccc(-c2ccc(C#N)c(Cl)c2)n1)Nc1ncnc2nc[nH]c12 | Active | 77.8 | Active | Active | Non-Toxic | inactive | Active | 1.79 | 4.55
2 | C[C@@H](Cn1ccc(-c2ccc(C#N)c(Cl)c2)n1)Nc1cccc2ncccc12 | Active |  | Active | Active |  |  |  |  | 4.78
